Results: ChEMBL document CHEMBL1143654, “Enhancement of aqueous solubility and stability employing a trans acetate axis in trans planar amine platinum compounds while maintaining the biological profile” (J Med Chem, 2005)

Assays:
[1] = Hydrolysis rate constant of the compound; type: ADME
[2] = test system: 41M; assay: Concentration required to inhibit growth of the human ovarian cancer 41M cells by 50% after 96h exposure; type: functional, cell-based
[3] = test system: CH1; assay: Resistance factor was determined as ratio of resistance to that of sensitivity of CH1 cells after 96h exposure to compound; type: functional, cell-based; details: Homo sapiens
[4] = test system: 41M; assay: Resistance factor was determined as ratio of resistance to that of sensitivity of 41M cells after 96h exposure to compound; type: functional, cell-based; details: Homo sapiens
[5] = Solubility in water by sequential addition; type: physicochemical
Method in brief: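 Water was added to the compound in sequential portions, with 15 min agitation after each addition. Solubility was taken as the point at which the solution was no longer clear.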

[6] = Acid dissociation constant pKa2; type: physicochemical
Method in brief: (§1)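 Potentiometric titration of 10^-3 M solutions of trans-[Pt(OH)₂(L)(L')], made from the corresponding dinitrato compounds, with standardized NaOH (9.5×10^-4 M); pKa values were taken from the pH titration curves.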

[7] = test system: A2780; assay: Concentration required to inhibit growth of the human ovarian cancer A2780 cells by 50% after 96h exposure; type: functional, cell-based
[8] = Acid dissociation constant pKa1; type: physicochemical; method in brief: as §1
[9] = test system: CH1; assay: Concentration required to inhibit growth of the human ovarian cancer CH1 cells by 50% after 96h exposure; type: functional, cell-based
[10] = test system: A2780; assay: Resistance factor was determined as ratio of resistance to that of sensitivity of A2780 cells after 96h exposure to compound; type: functional, cell-based; details: Homo sapiens

Substance | k1 [1] | IC50 [2] | RF [3] | RF [4] | S [5] | also measured
CARBOPLATIN | < 1e-08 s⁻¹ | – | – | – | – | –
CISPLATIN [listing 1 of 2 here] | 0.0000518 s⁻¹ | 1.4 µM | – | – | – | –
CISPLATIN [listing 2 of 2 here] | – | – | 6.7 | 6.1 | – | –
TRANSPLATIN | 0.00019 s⁻¹ | – | – | – | – | –
[PtCl(dien)] | 0.000065 s⁻¹ | – | – | – | – | –
trans-[Pt(OAc)2(NH3)2] | – | – | – | – | 21 mg/mL | pKa [6]: 7.08
trans-[Pt(OAc)2(NH3)(iquin)] [listing 1 of 2 here] | 7.4e-07 s⁻¹ | 22 µM | – | – | 5.2 mg/mL | IC50 [7]: 13 µM; pKa [6]: 6.92; pKa [8]: 3.78; IC50 [9]: 20 µM
trans-[Pt(OAc)2(NH3)(iquin)] [listing 2 of 2 here] | – | – | 0.37 | 0.26 | – | RF [10]: 1.69
trans-[Pt(OAc)2(NH3)(quin)] [listing 1 of 2 here] | 3.7e-07 s⁻¹ | 22 µM | – | – | 1.6 mg/mL | IC50 [7]: 13 µM; IC50 [9]: 17 µM
trans-[Pt(OAc)2(NH3)(quin)] [listing 2 of 2 here] | – | – | 0.48 | 1 | – | RF [10]: 1.46
trans-[Pt(OAc)2(py)2] [listing 1 of 2 here] | 3.2e-07 s⁻¹ | 14 µM | – | – | 15 mg/mL | IC50 [7]: 12.8 µM; IC50 [9]: 19 µM
trans-[Pt(OAc)2(py)2] [listing 2 of 2 here] | – | – | 0.22 | 0.32 | – | RF [10]: 0.9
